# In the library only some 1.6% were active in any assay of this set; here they are far more common.
# Arrestin-AP2 inh: human beta-arrestin and AP2 interaction inhibition; FITC-arrestin peptide / GST-AP2 beads, flow cytometry; AP2 beta2 appendage carries R879A mutation; inhibition, % at 10 µM; hit rate 0.31% among 340,000;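 active = inhibition above a set limit, near 3 SD of compounds lacking own fluorescence, cut at about 54% in these data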;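 also: plate controls were DMSO wells for no effect and 5 µM unlabelled arrestin peptide for full effect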
#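 System: GST-AP2 R879A bound to glutathione beads, E. coli-expressed. Also added: 50 nM FITC-arrestin peptide. Schedule: compound with beads 12 min RT, then probe 1 h RT. Signal: bead flow cytometry, FITC channel. Read-out basis: percent response.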
# T cell modulator: T cell immune modulators affecting CD8 T cell-vesicle binding. 2C CD8+ T cell-vesicle binding, flow cytometry; stronger effect = lower value. response (vesicle binding), % at 7 µM. hit rate 0.068% among 330,000. AID 2052;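 active = response, share of CD8 T cells binding vesicles, and their 90th percentile fluorescence all below set limits, cut at about 80% in these data, passing the limit was not always enough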;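 also: values below 100% mean blocked vesicle binding to the CD8+ T cells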
#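 material = purified 2C TCR transgenic mouse naive CD8+ T cells | controls = Unloaded micro-vesicles (low), QL9 vesicles with 0.7% DMSO (high) | detection = cytometric PE anti-B7-1 and Alexa647 anti-CD8 signals after 1% paraformaldehyde fixation | incubation = binding step 1.5 h, 37 °C, antibody labelling 20 min, ice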
# Pemphigus Ab inh: inhibitors of pemphigus antibody binding to human desmoglein-3; DSG3-coupled beads, scFv-anti-DSG3-GFP binding, flow cytometry; stronger effect = lower value; hit rate 0.48% among 310,000; binding (percent of control), % at 10 µM; AID 588358;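 active = binding more than 3 SD below its plate's average and above zero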
# HDAC3 inhib: inhibitors of human histone deacetylase 3; O15379; recombinant HDAC3, fluorogenic peptide/trypsin coupled, fluorescence; inhibition, % at 8.3 µM; hit rate 0.15% among 320,000; AID 2718; in the data active = inhibition above about 26%, passing the limit was not always enough
# LANA-H2B inh: blocks KSHV LANA binding to histone H2A/H2B; cell-free LANA-H2A/H2B peptide, fluorescence polarization; inhibition, % (test concentration not listed); hit rate 0.6% among 320,000; in the data active = inhibition mostly above about 10%, no sharp cut-off; inactive = mostly below about 6.7%
# JMJD2C inh: blocks human GASC-1 demethylase activity; Q9H3R0; GST-JMJD2C(1-420) H3K9me3 demethylation, DELFIA europium; inhibition, % at 2.35 µM; hit rate 0.069% among 330,000; AID 2099;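 active = more than half of a compound's replicate wells show inhibition beyond 50%, single wells judged on their own value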;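 also: signal counts dimethyl H3K9 product captured on neutravidin plate; 0% = median of DMSO wells and 100% = 0.3 times that DMSO median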
# Target sequence (Q9H3R0 1-420 limits assumed): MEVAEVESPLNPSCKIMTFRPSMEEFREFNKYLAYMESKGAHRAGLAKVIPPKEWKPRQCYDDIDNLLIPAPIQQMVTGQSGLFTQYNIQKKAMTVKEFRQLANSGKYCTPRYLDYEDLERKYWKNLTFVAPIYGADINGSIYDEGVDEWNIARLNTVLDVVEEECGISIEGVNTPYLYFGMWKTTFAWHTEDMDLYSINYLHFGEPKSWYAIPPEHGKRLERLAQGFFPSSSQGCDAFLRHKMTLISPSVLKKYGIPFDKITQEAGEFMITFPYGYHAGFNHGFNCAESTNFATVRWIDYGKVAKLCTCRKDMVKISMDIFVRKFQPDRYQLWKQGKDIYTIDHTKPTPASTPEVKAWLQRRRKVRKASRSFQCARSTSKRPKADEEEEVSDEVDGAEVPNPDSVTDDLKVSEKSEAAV
# Starred values were filed as active, the others as inactive; i = inactive; u = inconclusive; x = not tested or not shown; + = active, no number.
SMILES,Arrestin-AP2 inh,T cell modulator,Pemphigus Ab inh,HDAC3 inhib,LANA-H2B inh,JMJD2C inh
O=C1c2ccccc2C(=O)N1CCCN1C(=O)c2ccccc2C1=O,10.1,x,-1.0*,x,x,x
Cc1c(NC(=O)CSc2nnc(-c3ccncc3)n2C)c(=O)n(-c2ccccc2)n1C,x,x,99.5,x,x,x
CCOc1ccc2c(c1)C(NC(C)=O)C(=O)N2CCN1CCOCC1 (stereo not drawn),10.1,151.9,80.6*,5.1,1.0,-3.4
O=C1C(CO)C(CO)C(CO)C1CO (stereo not drawn),16.8,x,86.9,x,x,x
CCCCN1CC(COCc2ccccc2)Oc2cc(Br)ccc2S1(=O)=O (stereo not drawn),9.4,x,100.8,x,x,x
Cn1nc(-c2ccc(Cl)cc2)c2cc(C(=O)N3CCN(c4ccccc4)CC3)sc21,-11.1,266.6,104.7,-5.1,1.4,20.9
CS(=O)(=O)N(CC(=O)N1CCCC1)c1cccc(C(F)(F)F)c1,x,x,96.5,x,x,x
[O-][n+]1c2ccccc2cc2ccccc21,-4.9,433.5,96.5,-46.8,17.8*,-2.1
O=C(CCCN1C(=O)/C(=C\c2cccc(Br)c2)SC1=S)Nc1cccnc1,-5.4,131.2,102.4,-6.2,18.6*,1.2
C#CC(CC)(CC)NC(=O)c1cc(S(=O)(=O)N2CCCCC2)ccc1N1CCOCC1,-7.1,x,100.2,x,x,x
O=C(CCN1C(=O)CSc2ccccc21)Nc1ccc(OC(F)(F)F)cc1,9.7,314.7,96.1,6.6,+,1.8
CCCCN(C(=O)c1ccc(N2CCCC2=O)cc1)c1c(N)n(CCC)c(=O)[nH]c1=O,0.7,168.9,102.7,-3.5,-4.9,-3.1
CC(=Nc1ccccc1)C1=C(O)C(Cc2cccc(F)c2)NC1=O (stereo not drawn),x,x,113.3,x,x,x
COc1ccc2nc3ccccc3[n+]([O-])c2c1,-3.9,x,91.2,x,x,x
CCOc1ccc(C2C=C(c3ccc(C)cc3)Nc3ncnn32)cc1 (stereo not drawn),x,30.4*,x,-10.3,3.9,1.6
C[C@@H]1CN([C@H](C)CO)C(=O)c2cccc(NC(=O)NC3CCCCC3)c2O[C@@H]1CN(C)C(=O)Nc1ccc(C(F)(F)F)cc1,-3.9,894.5,108.0,28.4*,-0.1,x
CCN1CCS/C1=C/C=C/C1=[N+](CC)CCS1,-9.2,273.7,106.9,35.7*,1.1,1.7
CC1CCCN(C(=O)c2ccc(Br)c(S(=O)(=O)N3CCOCC3)c2)C1 (stereo not drawn),-1.9,431.8,101.0,0.2,4.7,5.7
CCCCCCc1cc2cc(-c3nnc(-c4ccccc4OC)o3)c(=O)oc2cc1O,3.2,412.0,104.7,-3.4,10.3*,4.1
Cc1ccc(OCCNC(=O)c2ccc3ccccc3n2)cc1,24.8,243.7,100.9,0.1,-3.6,6.3
Cc1ccc(S(=O)(=O)NCCC(=O)N2CCCCCCC2)cc1C,4.6,416.5,100.3,-2.2,-2.5,2.9
Cc1cc(NC(=O)CSc2nnc(-c3ccc(Br)o3)n2Cc2ccccc2)no1,12.7,206.5,98.0,5.2,12.5*,-6.7
CCCCCN1C=CC=C/C1=C\C=C(C#N)C#N,5.4,336.3,104.8,-1.8,-0.4,72.6
O=C(NCc1cccc(F)c1)c1cccc2c1C(=O)c1ccc(N3CCCC3)cc1S2(=O)=O,-4.4,195.3,x,9.9,25.2*,-59.2
Oc1[nH]c2ccccc2c1C1=NCCCC1,-2.2,297.6,109.0,15.6,21.1*,8.4
SMILES,Arrestin-AP2 inh,T cell modulator,Pemphigus Ab inh,HDAC3 inhib,LANA-H2B inh,JMJD2C inh
COc1ccc(-n2c(=S)[nH]c3cc(C(=O)Nc4ccc(OC)c(OC)c4)ccc3c2=O)cc1,3.2,350.8,95.5,1.0,125.7*,6.8
O=C(NCc1ccc(Cl)cc1)C(=O)Nc1nccs1,31.3,513.0,75.8*,-5.6,-0.3,-10.6
CC(C)CC(=O)N1CCN(C(=O)c2ccc(F)cc2)CC1,6.2,243.4,114.2,-9.6,16.1*,-12.3
CCCCCN(C(=O)CCC(=O)OCC(=O)c1ccc(F)c(F)c1)c1c(N)n(CCCC)c(=O)[nH]c1=O,-4.0,394.0,97.1,5.3,6.7,0.4
COc1cc2ccccc2cc1C(=O)Nc1ccc(Br)cn1,15.0,187.4,88.8*,-5.2,2.0,-6.0
O=C(O)c1ccccc1-c1ccc(/C=c2\sc3nc4cc(Br)cnc4n3c2=O)o1,40.5,199.5,43.4*,u,-21.7,22.9
Cc1nc2ccc(NC(=O)COc3ccccc3[N+](=O)[O-])cc2s1,1.5,597.3,102.5,-0.4,4.3,-23.5
COc1ccc(C(=O)n2nnc3ccccc32)cc1Br,11.3,583.7,108.0,95.7*,6.3,1.5
Cc1cc(C)nc(NC2=NCCN2C(=S)Nc2c(C)cccc2C)n1,-5.3,267.9,114.6,-1.6,-3.8,18.8
CCCCn1c(SCC(=O)N(C)C2CCS(=O)(=O)C2)nc2cc(S(N)(=O)=O)ccc21 (stereo not drawn),-9.8,118.9,87.5,-5.9,-5.8,-9.3
Cc1ccc(Cl)cc1NC(=O)COC(=O)CCN1C(=O)C2CC=CCC2C1=O (stereo not drawn),-1.8,417.4,91.7,1.2,-9.2,8.9
COc1ccc(C2(SCC(N)C(=O)O)c3ccccc3-c3ccccc32)cc1 (stereo not drawn),5.7,x,72.2*,x,x,x
O=C(CCc1nc2ccccc2c(=O)[nH]1)OCc1cccc(C(F)(F)F)c1,-3.8,184.9,99.1,-7.5,-3.8,-24.1
COc1ccc(-c2cc(C(F)(F)F)nc(SCCC(=O)NCc3ccccc3)n2)cc1,-39.6,313.7,98.4,u,32.1*,-0.5
N#CC1C=Cc2c(ccc3ccccc23)N1C(=O)c1ccccc1 (stereo not drawn),37.6,x,x,x,x,x
COc1cc(NC(=O)[C@H]2CSCN2C(=O)[C@@H]2CCC(=O)N2)cc(OC)c1OC,-9.4,749.8,138.2,-1.6,14.3*,0.6
CC1CN(S(=O)(=O)c2ccc(C(=O)N(CCCN(C)C)c3nc4c(Cl)cccc4s3)cc2)CC(C)O1 (stereo not drawn),13.6,749.0,114.0,1.4,1.2,0.5
COCc1nc2ccccc2n1CCc1ccccc1,-4.5,217.0,120.8,-7.8,-2.8,16.9
CC(=O)c1c(C)[nH]c(C(=O)OCC(=O)N2CCc3ccccc3C2)c1C,9.6,359.0,x,-4.3,2.1,1.0
CCCNC(=O)c1noc2c1CCc1ccccc1-2,-13.0,0.0,94.0,8.3,-1.5,-1.3
C/C=C/C(=O)N1CC2(CC(c3cccc(NC(=O)CCCCC)c3)=NO2)C[C@H]1C(N)=O (stereo partly drawn),x,x,x,x,x,3.3
CCOC(=O)CSC1=NC(=O)/C(=C/c2ccc(OC)cc2)S1,4.8,0.0,89.7,79.8*,3.9,1.7
O=C1c2ccc(-c3ccc(F)cc3OCc3ccccc3)cc2S(=O)(=O)c2cccc(C(=O)N3CCN(c4ncc(Br)cn4)CC3)c21,3.2,157.8,89.0*,-0.4,4.7,x
Fc1ccc(C2Nc3cccc4cccc(c34)N2)cc1,31.5,315.6,102.8,-2.1,5.6,-3.5
